Tests used:
[1] = Cytotoxicity in HEK293 cells; assay type: cell-based; settings: human
Outline: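 HEK293 cells (ATCC CRL-1573) counted by haemocytometer and seeded at 5000 cells/well into compound-containing plates in DMEM plus 10% FBS. Incubated 20 h at 37 °C, 5% CO2. Resazurin added (25 μg/mL final) for a further 3 h, then fluorescence read at ex 530/em 590 nm. Percent inhibition calculated against media-only and untreated-cell controls. CC50 fitted from dose-response curves with variable bottom, top and slope.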

[2] = system: human red blood cells (RBC); experiment: Haemolytic activity in human red blood cells; assay type: cell-based; settings: 1 h, 37 °C
Outline: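 Human whole blood washed three times with 3 volumes of 0.9% NaCl, counted by haemocytometer, and resuspended in saline. Cells added to compound-containing plates, shaken 10 min, then incubated 1 h at 37 °C. Plates centrifuged at 1000 × g for 10 min to pellet cells and debris. Haemolysis read as supernatant absorbance at 405 nm.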

Structure (SMILES)	CC50 at 20 h [1] [µg/mL]	RBC (HC10), concentration at 10% haemolytic activity [2] [µg/mL]
O=C(CCCCCCCCCC[P+](c1ccccc1)(c1ccccc1)c1ccccc1)Nc1ccc(O)c(O)c1 [Compound 11e, (11-((3,4-dihydroxyphenyl)amino)-11-oxoundecyl)triphenylphosphonium bromide]	22.4	–
CC[C@H](C)[C@H](NC(=O)CN)C(=O)NCC(=O)N[C@@H](C)C(=O)N[C@H](C(=O)N[C@@H](CC(C)C)C(=O)N[C@@H](CCCCN)C(=O)N[C@H](C(=O)N[C@@H](CC(C)C)C(=O)N[C@H](C(=O)N[C@H](C(=O)NCC(=O)N[C@@H](CC(C)C)C(=O)N1CCC[C@H]1C(=O)N[C@@H](C)C(=O)N[C@@H](CC(C)C)C(=O)N[C@H](C(=O)N[C@@H](CO)C(=O)N[C@@H](Cc1c[nH]c2ccccc12)C(=O)N[C@H](C(=O)N[C@@H](CCCCN)C(=O)N[C@@H](CCCNC(=N)N)C(=O)N[C@@H](CCCCN)C(=O)N[C@@H](CCCNC(=N)N)C(=O)N[C@@H](CCC(N)=O)C(=O)N[C@@H](CCC(N)=O)C(N)=O)[C@@H](C)CC)[C@@H](C)CC)[C@@H](C)O)[C@@H](C)O)C(C)C)C(C)C [Mellitin, melittin]	–	2.7

Source: PMC10704080 (Journal of Advanced Research, 2023)
